# Active and inactive are the calls of the source. The rule behind the calls is not given here.
# Assays:
# [1] = system: MRC5; assay: Cytotoxicity against human MRC5 cells after 72 hrs by XTT assay; assay type: cell-based; conditions: MRC5, 72 h
# Summary of the method: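 MRC-5 lung fibroblasts in MEM with 2 mM glutamine and 10% FBS. Seeded at 10 000 cells/well, attached overnight, then treated 72 h with at least eight concentrations (DMSO stock diluted in medium, 0.5% DMSO vehicle). XTT was added and read 1.5 h later. IC50 came from a four-parameter logistic curve; two passages × triplicate wells, six independent experiments, mean ± SEM.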
# [2] = system: CCRF-CEM; assay: Cytotoxicity against human CCRF-CEM cells after 72 hrs by XTT assay; assay type: functional, cell-based
# Summary of the method: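 CCRF-CEM leukaemia cells in RPMI 1640 with 2 mM glutamine and 10% FBS, 37 °C, 5% CO2. Seeded at 10 000 cells/well and exposed for 72 h to at least eight concentrations, freshly diluted from DMSO into medium (vehicle 0.5% DMSO). XTT with electron coupling reagent was read after 4 h. IC50 came from a four-parameter logistic fit over two passages × three wells; six independent experiments.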
# [3] = Cytotoxicity against human SBcl2 cells after 72 hrs by XTT assay; assay type: functional, cell-based; conditions: SBcl2, 72 h
# Summary of the method: (§1)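 Melanoma lines (SBcl2, WM35, WM9, WM164) kept in RPMI 1640 with 2 mM glutamine and 2% FBS, 37 °C, 5% CO2. Plated at 5000 cells/well overnight and treated 72 h across at least eight concentrations (freshly diluted from DMSO; vehicle 0.5% DMSO). XTT absorbance read after 1.5 h. IC50 from four-parameter logistic curves; two passages in triplicate, six experiments, mean ± SEM.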
# [4] = system: MDA-MB-231; assay: Cytotoxicity against human MDA-MB-231 cells after 72 hrs by XTT assay; assay type: functional, cell-based; conditions: MDA-MB-231, 72 h
# Summary of the method: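 MDA-MB-231 breast cancer cells, RPMI 1640 with 2 mM glutamine and 10% FBS, 37 °C in 5% CO2. Seeded at 5000 cells/well, adhered overnight, then 72 h exposure over at least eight concentrations with 0.5% DMSO vehicle. XTT readout after 1.5 h. Four-parameter logistic IC50 from two passages each in three wells; mean ± SEM of six experiments.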
# [5] = Cytotoxicity against human WM164 cells after 72 hrs by XTT assay; assay type: functional, cell-based; conditions: WM164, 72 h; summary of the method: as §1
# [6] = system: HCT-116; assay: Cytotoxicity against human HCT116 cells after 72 hrs by XTT assay; assay type: functional, cell-based; conditions: HCT-116, 72 h
# Summary of the method: (§2)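 U251 glioblastoma and HCT 116 colon cells grown in high-glucose DMEM with 2 mM glutamine and 10% FBS. 5000 cells/well attached overnight, then received at least eight concentrations for 72 h (0.5% DMSO vehicle). XTT read 1.5 h after addition. IC50 by four-parameter logistic fit; two passages × three wells, six independent experiments, mean ± SEM.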
# [7] = Cytotoxicity against human WM9 cells after 72 hrs by XTT assay; assay type: functional, cell-based; conditions: WM9, 72 h; summary of the method: as §1
# [8] = system: U-251; assay: Cytotoxicity against human U251 cells after 72 hrs by XTT assay; assay type: functional, cell-based; conditions: U-251, 72 h; summary of the method: as §2
# [9] = system: MRC5; assay: Selectivity ratio of IC50 for human MRC5 cells to IC50 for human CCRF-CEM cells
# Summary of the method: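 The ratio uses XTT viability IC50s from a 72 h exposure. MRC-5 fibroblasts were grown in MEM and CCRF-CEM cells in RPMI 1640, both with 10% FBS; both were seeded at 10 000 cells/well. XTT was read after 1.5 h (MRC-5) or 4 h (CCRF-CEM). IC50s came from four-parameter logistic fits over at least eight concentrations, six independent experiments.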
# [10] = Cytotoxicity against human WM35 cells after 72 hrs by XTT assay; assay type: functional, cell-based; conditions: WM35, 72 h; summary of the method: as §1
# [11] = Cell cycle arrest in human WM164 cells assessed as accumulation at G2/M phase at IC50 after 12 to 72 hrs using propidium iodide staining by FACS analysis; assay type: functional, cell-based
# Summary of the method: (§3)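 Melanoma lines were kept in RPMI 1640 with 2 mM L-glutamine, 2% FBS and penicillin/streptomycin at 37 °C under 5% CO2. Cells were exposed for 12–72 h, with 0.5% DMSO vehicle controls, then trypsinized. 5 × 10^5 cells were fixed in ice-cold 70% EtOH for 10 min at 4 °C, washed in PBS and stained with PI/RNase A for 15 min at 37 °C. Phases were read by flow cytometry; n = 3 means.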
# [12] = Induction of apoptosis in human WM9 cells assessed as accumulation at sub-G1 phase at IC50 after 24 […]
# [13] = Cell cycle arrest in human WM9 cells assessed as accumulation at G2/M phase at IC50 after 12 to 72 hrs using propidium iodide staining by FACS analysis; assay type: functional, cell-based; summary of the method: as §3
# [14] = system: SBcl2; assay: Induction of morphological changes in human SBcl2 cells assessed as less density and round shape phenotype with fewer dendrites of cells at IC50 after 24 to 48 hrs; assay type: functional, cell-based
# [15] = system: WM164; assay: Induction of apoptosis in human WM164 cells assessed as increased accumulation at sub-G1 phase at IC50 after 24 […]
# [16] = Cell cycle arrest in human SBcl2 cells assessed as increase of cells accumulation at S phase at IC50 after 12 to 72 hrs using propidium iodide staining by FACS analysis; assay type: functional, cell-based; summary of the method: as §3
# [17] = system: SBcl2; assay: Induction of apoptosis in human SBcl2 cells assessed as accumulation at sub-G1 phase at IC50 after 24 […]
# [18] = system: WM9; assay: Induction of morphological changes in human WM9 cells assessed as less density and round shape phenotype with fewer dendrites of cells at IC50 after 24 to 48 hrs; assay type: functional, cell-based
# [19] = system: WM35; assay: Induction of morphological changes in human WM35 cells assessed as less density and round shape phenotype with fewer dendrites of cells at IC50 after 24 to 48 hrs; assay type: functional, cell-based
# [20] = system: WM164; assay: Induction of morphological changes in human WM164 cells assessed as less density and round shape phenotype with fewer dendrites of cells at IC50 after 24 to 48 hrs; assay type: functional, cell-based
# [21] = Induction of apoptosis in human WM35 cells assessed as accumulation at sub-G1 phase at IC50 after 24 […]
# [22] = Cell cycle arrest in human WM35 cells assessed as increase of cells accumulation at S phase at IC50 after 12 to 72 hrs using propidium iodide staining by FACS analysis; assay type: functional, cell-based; summary of the method: as §3
SMILES,IC50 [1],IC50 [2],IC50 [3],IC50 [4],IC50 [5],IC50 [6],IC50 [7],IC50 [8],Ratio IC50 [9],IC50 [10],also measured
CC(=O)O[C@H](CC=C(C)C)C1=CC(=O)c2c(O)ccc(O)c2C1=O [ACETYLSHIKONIN],2600 nM,1000 nM,13 µM,11.3 µM,71.5 µM,9 µM,23.5 µM,15.9 µM,2.6,30.7 µM,–
CC(C)=CC[C@@H](OC(=O)CC(C)(C)O)C1=CC(=O)c2c(O)ccc(O)c2C1=O [BETA-HYDROXYISOVALERYLSHIKONIN],3900 nM,600 nM,8.3 µM,4.6 µM,30.9 µM,4.1 µM,12.7 µM,23.6 µM,6,13 µM,–
CC(C)=CC[C@@H](OC(=O)C=C(C)C)C1=CC(=O)c2c(O)ccc(O)c2C1=O [DIMETHYLACRYLSHIKONIN],2400 nM,1900 nM,1.1 µM,23.2 µM,8.3 µM,20 µM,2.7 µM,30.8 µM,1.3,2.3 µM,Activity [11]: Active; Activity [12]: 20%; Activity [13]: Active; Activity [14]: Active; Activity [15]: 20%; Activity [16]: Active; Activity [17]: 20%; Activity [18]: Active; Activity [19]: Active; Activity [20]: Active; Activity [21]: 20%; Activity [22]: Active
CC[C@]1(O)C[C@@H]2CN(CCc3c([nH]c4ccccc34)[C@@](C(=O)OC)(c3cc4c(cc3OC)N(C)[C@H]3[C@@](O)(C(=O)OC)[C@H](OC(C)=O)[C@]5(CC)C=CCN6CC[C@]43[C@@H]65)C2)C1 [VINBLASTINE],24 nM,9.4 nM,0.011 µM,0.031 µM,0.0042 µM,0.0087 µM,0.015 µM,0.0081 µM,–,0.0035 µM,–
